High-throughput results from PubChem BioAssay.
IMP-1 inhibitor – blocks Pseudomonas aeruginosa IMP-1 metallo-beta-lactamase | purified IMP-1, nitrocefin hydrolysis, epi-absorbance fluorescence | inhibition, % at 5.6 µM | 0.45% of 290,000 active;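 active = inhibition above the mean plus 3 SD of all compounds in the same screening run, cut at about 4.5% in these data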;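 note: 0% = IMP-1 with DMSO and 100% = DMSO wells lacking enzyme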
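System: Purified IMP-1 | Read-out basis: Percent enzyme inhibition | Controls: IMP-1 with DMSO as 0%, enzyme-free DMSO as 100% | Replicates: One well per compound | Doses: 5.6 µM nominal single concentration | Detection: Epi-absorbance fluorescence, 480 nm excitation, 530 nm emission | Incubation: 25 °C, 15 min preincubation, 25 min reaction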
MEKK2 WT-MEK5 – raises or lowers MEK5 binding to wildtype human MEKK2 PB1 domain | Q9Y2U5 | bead flow cytometry, Alexa488-MEK5 binding to MEKK2 WT; actives lie on both sides | binding response (% of control), % at 10 µM | 1.1% of 290,000 active; in the data active = binding response below about 67% or above about 130%
MEKK3 PB1 HTS – modulators (inhibitors or enhancers) of MEK5 binding to human MEKK3 PB1 domain; Q99759; bead-based flow cytometry, Alexa488-MEK5 binding to MEKK3; actives lie on both sides; 0 = blocked by unlabeled MEK5, 100 = vehicle; binding response (% of control), % at 10 µM; 1.4% of 290,000 active; AID 1529;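 active = binding response more than 3 SD above or below the average of its plate-row segment, actives on both sides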;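 note: Alexa488 bead fluorescence after subtracting the streptavidin-only scavenger bead signal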
Target sequence (Q99759 whole entry, looked up, the tested form may be a part): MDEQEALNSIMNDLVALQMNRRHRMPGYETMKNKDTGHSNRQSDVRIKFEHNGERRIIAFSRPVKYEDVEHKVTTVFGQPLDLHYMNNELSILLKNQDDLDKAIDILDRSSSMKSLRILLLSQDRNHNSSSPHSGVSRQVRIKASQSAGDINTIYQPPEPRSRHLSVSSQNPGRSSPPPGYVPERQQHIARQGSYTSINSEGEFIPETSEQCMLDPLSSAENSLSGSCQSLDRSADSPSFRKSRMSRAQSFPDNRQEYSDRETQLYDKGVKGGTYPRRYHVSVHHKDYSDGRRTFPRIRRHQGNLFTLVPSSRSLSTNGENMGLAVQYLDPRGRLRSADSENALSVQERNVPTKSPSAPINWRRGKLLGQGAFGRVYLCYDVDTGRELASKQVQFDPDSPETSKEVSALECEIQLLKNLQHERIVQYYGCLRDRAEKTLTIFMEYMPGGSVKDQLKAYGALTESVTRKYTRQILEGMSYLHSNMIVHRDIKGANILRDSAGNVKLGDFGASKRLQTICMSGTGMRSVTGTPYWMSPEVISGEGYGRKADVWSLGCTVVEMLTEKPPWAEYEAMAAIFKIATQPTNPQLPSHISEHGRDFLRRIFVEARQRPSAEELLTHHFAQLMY
MEKK2 mut-MEK5 – signal of MEK5 binding to mutant human MEKK2 PB1 domain | AID 1530 | bead flow cytometry, Alexa488-MEK5 binding to MEKK2 mutant | percent response, % at 10 µM | 0.35% of 290,000 active; in the data active = percent response above about 24%, passing the limit was not always enough
VIM-2 inh – inhibitors of Pseudomonas aeruginosa VIM-2 metallo-beta-lactamase; 0.89% of 290,000 active; inhibition, % at 5.6 µM; AID 1527; purified VIM-2, nitrocefin hydrolysis, epi-absorbance fluorescence;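 active = inhibition above the mean of all tested compounds plus 3 SD, cutoff set per screening run, cut at about 7.5% in these data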;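 note: red hydrolysis product quenches plate fluorescence so inhibitors raise well fluorescence; 0% = enzyme with DMSO and 100% = DMSO without enzyme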
MEKK2wt confirm – raises or lowers MEK5 binding to wildtype human MEKK2, retest | bead flow cytometry, Alexa488-MEK5 binding to MEKK2 WT; actives lie on both sides | 2.4% of 5,900 active | shares compounds with MEKK3 PB1 HTS | AID 1892 | binding response (% of control), % at 10 µM; in the data active = binding response below about 16% or above about 210%; inactive = in between
MEKK2mut confirm – signal of MEK5 binding to mutant human MEKK2, retest; shares compounds with MEKK3 PB1 HTS; bead flow cytometry, Alexa488-MEK5 binding to MEKK2 mutant; percent response, % at 10 µM; 2% of 5,900 active; AID 1893; in the data active = percent response mostly above about 71%, no sharp cut-off; inactive = mostly below about 38%;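 note: higher means compound restores mutant binding toward wildtype level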
MEKK3-MEK5 inh – confirmation of inhibitors of MEK5 binding to human MEKK3. shares compounds with MEKK3 PB1 HTS. bead flow cytometry, Alexa488-MEK5 binding to MEKK3; active compounds read low. binding response (% of control), % at 10 µM. 1.8% of 5,900 active;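 active = binding response below 72% of control, or above a set upper limit, though filed actives all read lower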;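 note: 100% = DMSO only wells and 0% = binding blocked by excess unlabeled MEK5; lower values mean stronger disruption of MEK5 binding to MEKK3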
* = called active by the depositor; x = no result shown; [ ] = another dose, or the depositor's remark. In the library only some 3.4% were active in any assay of this set; here they are far more common.

SMILES	IMP-1 inhibitor	MEKK2 WT-MEK5	MEKK3 PB1 HTS	MEKK2 mut-MEK5	VIM-2 inh	MEKK2wt confirm	MEKK2mut confirm	MEKK3-MEK5 inh
N/C(Cc1ccc([N+](=O)[O-])cc1)=N\OC(=O)c1ccc(Br)cc1	-2	109	132*	1	-2	106	5	105
Cc1nc2c3ccccc3nc(SCC(=O)c3ccc(Cl)cc3)n2n1	-5	100	129*	-1	-2	103	1	107
O=C(NCc1ccccc1)c1ccc(N2C(=O)C3CCCCC3C2=O)cc1 (configuration not stated)	-4	105	142*	1	-2	104	5	106
COc1ccc(SC[C@H](CC(C)C)N2CCN(CCc3ccccc3)CCC2=O)cc1	x	137*	106	10	x	124	14	104
Cc1ccccc1NC(=O)CN1CCC(NC(=O)Nc2ccccc2)CC1	-3	100	105	1	-2	x	x	x
CCN(CC)S(=O)(=O)c1ccc(N2CCOCC2)c(NC(=O)c2cc(=O)[nH]c3ccccc23)c1	0	86	69*[inhibitor]	-9	-2	108	9	105
CN(C)c1ccc(/C=C(\NC(=O)c2ccccc2)C(=O)NCc2ccncc2)cc1	-1	108	102	8	-1	x	x	x
CCOC(=O)Cn1nc(C)c(NC(=O)COc2cccc(Cl)c2)c1C	-1	119	132*	0	-3	106	7	104
c1ccc(CCNCCCOc2cccc3ccccc23)cc1	-1	161*	118	33*	-2	151	37	108
CSc1nc2ccccc2n1Cc1cccc(F)c1	-3	98	103	6	1	x	x	x
CCCN1CCC(=O)N([C@H](CSc2ccc(OC)cc2)c2ccccc2)CC1	x	165*	129*	4	x	111	3	103
C=CCn1c(Cc2nc3ccccc3[nH]2)n[nH]c1=S	-6	101	103	1	-6	x	x	x
COc1cc(O)c(C(CCN2CCCCC2)c2cc(OC)c(OC)c(OC)c2)c(OC)c1 (configuration not stated)	x	90	94	3	x	x	x	x
Cc1ccnc(NS(=O)(=O)c2ccc(NC(=O)c3ccc(Br)o3)cc2)n1	0	118	130*	1	-3	97	-9	97
CCN(CC)S(=O)(=O)c1cccc(NC2=NCCCCC2)c1	-4	93	96	-3	-3	x	x	x
COc1ccc(N(CC(=O)Nc2c(C)n(C)n(-c3ccccc3)c2=O)S(=O)(=O)c2ccccc2)cc1OC	-1	98	96	-1	-3	x	x	x
O=C1CC(N2CCN(c3ncccn3)CC2)C(=O)N1CCc1ccccc1 (configuration not stated)	-3	105	105	6	-3	x	x	x
COc1cc(C(=O)Nc2ccc3c(c2)Cc2ccccc2-3)cc(OC)c1OC	0	105	135*	-2	-3	105	1	100
CCC1(C)Cc2c(C#N)c(N)n(-c3ccccc3)c(=S)c2CO1 (configuration not stated)	-2	98	103	-1	-1	x	x	x
CCc1nc(C)cc2c1sc1ccccc12	-2	95	97	-8	1	x	x	x
CCCN1C(=O)c2ccc(C(=O)NC3CCCCC3)cc2C1=O	-4	98	102	2	0	x	x	x
CCn1c(SCC(=O)c2ccc(NC(C)=O)c(OC)c2)nnc1-c1ccc(NS(C)(=O)=O)cc1	-2	102	105	-1	0	x	x	x
CN(C)CCNC(=O)c1ccc2c(=O)n(Cc3ccc(Cl)cc3)c(=S)[nH]c2c1	-1	138*	111	25*	-1	115	10	105
O=c1c2c3c(sc2nc2n1CCCC2)CCC3	-2	80	72*[inhibitor]	-13	-1	99	-6	100
COC(=O)c1ccc2c(c1)C(C)(C)C(/C=C/c1ccc(OC)c(OC)c1OC)=[N+]2C	1	107	106	4	1	x	x	x
SMILES	IMP-1 inhibitor	MEKK2 WT-MEK5	MEKK3 PB1 HTS	MEKK2 mut-MEK5	VIM-2 inh	MEKK2wt confirm	MEKK2mut confirm	MEKK3-MEK5 inh
CCOC(=O)c1c(NC(=O)C(C)N2CCN(C(=O)c3ccco3)CC2)sc2c1CCCC2 (configuration not stated)	-1	x	x	x	-2	x	x	x
CCN(CC)CCNC(=O)c1ccc2c(=O)n(CCc3ccccc3)c(=O)[nH]c2c1	-2	135*	125*	13	-1	107	5	101
CCOc1ccc(Nc2nc(Cl)nc(NCCO)n2)cc1	-4	104	131*	0	-4	110	1	104
O=C(Nc1nnc(-c2ccc3c(c2)CCCC3)o1)c1c(F)cccc1F	-3	86	68*[inhibitor]	-3	0	102	3	108
CCOC(=O)C1(C)NC(c2ccc(N(C)C)cc2)C2C(=O)N(CC)C(=O)C21 (configuration not stated)	-6	97	100	0	-1	x	x	x
COc1cc(/C=N\Nc2nc3ccccc3[nH]2)cc(OC)c1OC	-4	112	106	4	-4	x	x	x
CN(C)CCN(C(=O)c1ccc(N2C(=O)CCC2=O)cc1)c1nc2cc3c(cc2s1)OCO3	-2	107	100	1	-1	x	x	x
CCCCCc1cc(=O)oc2c(C(CCN3CCCC3)c3cc(OC)c(OC)c(OC)c3)c(OC)cc(OC)c12 (configuration not stated)	x	157*	108	24*	x	143	21	109
COc1cccc(-n2c(C)n[nH]c2=O)c1	-3	3.0*[inhibitor]	3.0*[inhibitor]	-14	-2	102	5	100
N#CCCN(CCC#N)C(=S)NC1CC2C=CC1C2 (configuration not stated)	-1	93	85	-18	2	x	x	x
CCOC(=O)Cc1csc(NC(=O)c2sc3nc4cc(C)ccc4cc3c2N)n1	-6	93	144*	13	-3	110	13	110
O=[N+]([O-])c1cccc(-n2nnnc2CN2CCCCCC2)c1	-2	124	122*	5	-1	105	-4	101
NC(=O)CSc1nnc(-c2cc3ccccc3o2)n1Cc1ccccc1	-5	119	124*	9	-2	98	3	104
O=C1C(Cl)=C(N2CCCCCC2)C(=O)N1c1ccc(Cl)cc1	-2	104	103	1	-1	x	x	x
COc1ccc(/C=C(/NC(=O)c2ccc(OC)c(OC)c2)C(=O)NCCc2c[nH]c3ccccc23)cc1	-4	102	97	0	-3	x	x	x
O=c1cc(CO)oc(CN2CCN(Cc3ccccc3)CC2)c1O	2	135*	116	14	2	101	0	99
Cc1ccc2c(c1)c(C)c(C)n2CC(O)Cn1nnc2ccccc21 (configuration not stated)	0	101	103	0	-2	x	x	x
COC1CCN(Cc2cn(Cc3ccccc3)nc2-c2cc3ccccc3o2)CC1	-2	140*	85	24	-2	120	2	98
